pIC50: −log10 of the molar value. Calls of active or inactive are those of the source. The rule behind the calls is not given here.

Assay [1] in a line: Cytotoxicity against human HL60 cells assessed as cell viability after 48 hrs by MTS assay. To be noted: HL-60, 48 h. The format is functional, cell-based. Summed up:
(§1)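 Cells grown in RPMI-1640 or DMEM with 10% FBS at 37 °C, 5% CO2. Seeded, incubated 12 h, then exposed to a range of concentrations in triplicate for 48 h. Viability read by MTS reduction to formazan. IC50 calculated by Reed and Muench method; cis-platin positive control.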

Assay [2] is described as follows: Cytotoxicity against human SMMC7721 cells assessed as cell viability after 48 hrs by MTS assay. The class given is functional, cell-based. To be noted: SMMC-7721, 48 h. Summed up: as §1
In general terms: Tetrazolium assays rely on reduction of a dye to a coloured formazan, in cell work by metabolically active cells.

Assay [3] deals with A549. The assay is described as follows: Cytotoxicity against human A549 cells assessed as cell viability after 48 hrs by MTS assay. The class given is functional, cell-based. To be noted: A549, 48 h. In short, it runs like this:
as §1

For assay [4], the system named is MCF7. Nature of the assay: Cytotoxicity against human MCF7 cells assessed as cell viability after 48 hrs by MTS assay. The class given is functional, cell-based. To be noted: MCF7, 48 h. In short, it runs like this: as §1
Assay [5] concerns SW480. The assay is described as follows: Cytotoxicity against human SW480 cells assessed as cell viability after 48 hrs by MTS assay. To be noted: SW480, 48 h. The format is functional, cell-based. In short, it runs like this: as §1
Assay [6] concerns HL-60. Nature of the assay: Cytotoxicity against human HL60 cells assessed growth inhibition at 40 uM after 48 hrs by MTS assay relative to control. The format is functional. Summed up:
(§2)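 Cultured in RPMI-1640 or DMEM with 10% FBS at 37 °C under 5% CO2. Cells seeded, given 12 h at 37 °C, then treated with compound at 40 μM for 48 h. Growth inhibition measured by MTS assay (formazan colorimetry).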

The subject of assay [7] is SMMC-7721. Nature of the assay: Cytotoxicity against human SMMC7721 cells assessed growth inhibition at 40 uM after 48 hrs by MTS assay relative to control. The format is functional. Summed up: as §2
Assay [8] concerns A549. The assay is described as follows: Cytotoxicity against human A549 cells assessed growth inhibition at 40 uM after 48 hrs by MTS assay relative to control. The format is functional. In short, it runs like this:
as §2

The subject of assay [9] is MCF7. Nature of the assay: Cytotoxicity against human MCF7 cells assessed growth inhibition at 40 uM after 48 hrs by MTS assay relative to control. The format is functional. In short, it runs like this: as §2
Assay [10] deals with SW480. Nature of the assay: Cytotoxicity against human SW480 cells assessed growth inhibition at 40 uM after 48 hrs by MTS assay relative to control. The class given is functional. Summed up:
as §2

What is called pIC50 is −log10 of the IC50, conventionally taken in molar units. Turning to `C=C1[C@H]2C[C@@H](O)[C@H]3C45CO[C@@H]6OC[C@](C)(CC[C@@H]4OC(=O)[C@]3(C2)[C@@H]1O)[C@@H]65` (stereo not given in full), the pIC50 in [1], in assay [2], in assay [3], in assay [4] and in assay [5] was less than 4.40 throughout. Further, the “growth inhibition (GI)” value in assay [6], in assay [7], in assay [8], in [9] and in assay [10] was “inactive” each time.

On to `CO[C@@H]1OC(O)C23[C@H](CCC(C)(C)[C@@H]12)OC(=O)[C@@]12C[C@H](CC[C@@H]31)[C@@H](C)C2=O` (stereo not given in full), for which the pIC50 in assay [1], in assay [2], in assay [3], in assay [4] and in assay [5] was less than 4.40 in each case. For the same compound, the “growth inhibition (GI)” value in [6], in assay [7], in assay [8], in assay [9] and in [10] was “inactive” each time.

For `C[C@H]1C(=O)[C@]23C[C@@H]1CC[C@H]2C12[C@H](CCC(C)(C)[C@H]1CO[C@@H]2O)OC3=O` (stereo not given in full), the pIC50 in [1], in assay [2], in assay [3], in assay [4] and in assay [5] was less than 4.40 in each case. Also, the “growth inhibition (GI)” value in assay [6], in assay [7], in assay [8], in assay [9] and in assay [10] was “inactive” throughout.

Take `C=C1[C@H]2CC[C@@H]3[C@](C2)(C(=O)O[C@H]2C[C@@H]4OC5O[C@@H](O)[C@H](C4(C)C)[C@@]523)[C@@H]1O`: the negative-log IC50 (pIC50) in assay [1], in assay [2], in assay [3], in [4] and in assay [5] was less than 4.40 throughout. Moreover, the “growth inhibition (GI)” value in assay [6], in assay [7], in [8], in assay [9] and in [10] was “inactive” throughout.

`C[C@]12CC[C@@H]3OC(=O)[C@@]45C[C@H](C[C@@H](O)[C@@H]4[C@]34CO[C@H](OC1)[C@H]24)[C@@]1(CCC2=C(O1)[C@]13C[C@@H]2C[C@@H](O)[C@@H]1[C@]12CO[C@@H]4OC[C@](C)(CC[C@@H]1OC3=O)[C@@H]42)C5=O`: the pIC50 in assay [1], in assay [2], in [3], in assay [4] and in assay [5] was less than 4.40 each time. Further, the “growth inhibition (GI)” value in [6], in [7], in assay [8], in [9] and in [10] was “inactive” each time.

For the compound `COC[C@H]1C(=O)[C@]23C[C@@H]1C[C@@H](O)[C@H]2C12CO[C@@H](O)[C@@H]1C(C)(C)CC[C@@H]2OC3=O` (stereo not given in full), the pIC50 in assay [1], in [2], in [3], in [4] and in [5] was less than 4.40 throughout. The “growth inhibition (GI)” value in [6], in [7], in [8], in assay [9] and in [10] was “inactive” in each case.

For the compound `COC[C@@H]1C(=O)[C@]23C[C@@H]1C[C@@H](O)[C@H]2C12CO[C@@H](O)[C@@H]1C(C)(C)CC[C@@H]2OC3=O` (stereo not given in full), the negative logarithm of the IC50 (pIC50) in [1], in assay [2], in assay [3], in [4] and in assay [5] was less than 4.40 throughout. Also, the “growth inhibition (GI)” value in [6], in [7], in assay [8], in assay [9] and in assay [10] was “inactive” each time.

Consider `C[C@H]1C(=O)[C@]23C[C@@H]1C[C@@H](O)[C@H]2C12CO[C@@H](O)[C@@H]1C(C)(C)CC[C@@H]2OC3=O` (stereo not given in full), for which the pIC50 in [1], in [2], in [3], in [4] and in assay [5] was less than 4.40 each time. Also, the “growth inhibition (GI)” value in [6], in [7], in assay [8], in assay [9] and in [10] was “inactive” in each case.

Consider `C[C@H]1C(=O)[C@]23C[C@@H]1CC[C@H]2C12CO[C@@H](O)[C@@H]1C(C)(C)[C@@H](O)C[C@@H]2OC3=O` (stereo not given in full), for which the pIC50 in assay [1], in assay [2], in [3], in assay [4] and in [5] was less than 4.40 throughout. For the same compound, the “growth inhibition (GI)” value in assay [6], in assay [7], in assay [8], in [9] and in assay [10] was “inactive” each time.

Consider `CO[C@H]1O[C@@H](O)[C@@H]2C(C)(C)CC[C@@H]3OC(=O)[C@@]45C[C@H](CC[C@H]4C132)[C@@H](C)C5=O` (stereo not given in full), for which the pIC50 in [1], in assay [2], in [3], in assay [4] and in [5] was less than 4.40 in each case. Besides, the “growth inhibition (GI)” value in assay [6], in [7], in assay [8], in assay [9] and in [10] was “inactive” throughout.

For the compound `CO[C@@H]1O[C@@H](O)[C@@H]2C(C)(C)CC[C@@H]3OC(=O)[C@@]45C[C@H](CC[C@H]4C132)[C@@H](C)C5=O` (stereo not given in full), the pIC50 in [1], in [2], in [3], in [4] and in [5] was less than 4.40 each time. Further, the “growth inhibition (GI)” value in [6], in [7], in assay [8], in assay [9] and in assay [10] was “inactive” each time.

For `C[C@H]1C(=O)[C@]23C[C@@H]1CC[C@H]2C12C(O)O[C@@H](O)[C@@H]1C(C)(C)CC[C@@H]2OC3=O` (stereo not given in full), the pIC50 in assay [1], in assay [2], in [3], in assay [4] and in assay [5] was less than 4.40 each time. For the same compound, the “growth inhibition (GI)” value in assay [6], in assay [7], in assay [8], in assay [9] and in assay [10] was “inactive” throughout.

As to `C[C@H]1C(=O)[C@]23C[C@@H]1CC[C@H]2C12[C@H](O)OC[C@@H]1C(C)(C)CC[C@@H]2OC3=O` (stereo not given in full), the pIC50 in [1], in assay [2], in [3], in assay [4] and in [5] was less than 4.40 each time. Also, the “growth inhibition (GI)” value in assay [6], in assay [7], in [8], in assay [9] and in assay [10] was “inactive” each time.

Regarding `C[C@@H]1C(=O)[C@]23C[C@@H]1CC[C@H]2C12CO[C@@H](O)[C@@H]1C(C)(C)CC[C@@H]2OC3=O` (stereo not given in full), the pIC50 in assay [1], in assay [2], in assay [3], in assay [4] and in [5] was less than 4.40 throughout. For the same compound, the “growth inhibition (GI)” value in assay [6], in [7], in assay [8], in assay [9] and in [10] was “inactive” each time.

`C[C@H]1C(=O)[C@]23C[C@@H]1CC[C@H]2C12CO[C@@H](O)[C@@H]1C(C)(C)CC[C@@H]2OC3=O` (stereo not given in full): the negative-log IC50 (pIC50) in assay [1], in assay [2], in assay [3], in assay [4] and in assay [5] was less than 4.40 each time. The “growth inhibition (GI)” value in assay [6], in [7], in assay [8], in [9] and in assay [10] was “inactive” throughout.
